In ChEMBL document CHEMBL1800004, “Discovery of 4-anilinofuro[2,3-b]quinoline derivatives as selective and orally active compounds against non-small-cell lung cancers” (J Med Chem, 2011):
Activity calls are given as the source filed them. No cut-off for these calls is given here.

Columns and labels:
[1] = tested on: H1229; test: Anticancer activity against human H1229 cells xenografted in orthotropic lung cancer nude mouse model assessed as cancer growth inhibition at 120 mg/kg, po administered for 2 weeks monitored for 10 weeks; assay type: functional, organism-based; parameters: dose 120 mg/kg
Summary of the method: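 Orthotopic lung model using H-1229 cells. Nude mice were irradiated (500 rads γ) and anesthetized with ketamine/xylazine (160/12 mg/kg, im), then tumor tissue was implanted by cannula. Oral dosing lasted 2 weeks. Mice were checked daily for morbidity, and animal and primary tumor weights were recorded over 10 weeks.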

[2] = tested on: NCI-H460; test: Antitumor activity against human NCI-H460 cells xenografted subcutaneously in BALB/c nude mouse assessed as decreased tumor size at 10 to 20 mg/kg, ip for 6 days relative to control; assay type: functional, organism-based
Summary of the method: (§1)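 NCI-H460 cells were grown in RPMI1640 with 10% NBS and harvested by trypsin. 5 × 10⁶ cells in 40% Matrigel were injected subcutaneously into the flanks of 6–8-week-old Balb/c nude mice. Once tumors reached 5 mm³, dosing ran 6 days (ip 10 or 20; oral 60 or 120), vehicle DMSO/1.4% Tween 80/1% carboxymethylcellulose saline. Tumors were caliper-measured, weighed at sacrifice, and survival analyzed by Kaplan–Meier.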

[3] = tested on: NCI-H460; test: Increase in cyclin B level in human NCI-H460 cells after 16 hrs by immunoblotting analysis; assay type: functional, cell-based
Summary of the method: (§2)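 H460 lysates were immunoblotted for MPM2 and cyclin B after 16 h treatment across a concentration series.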

[4] = target: T1, DNA topoisomerase 1 (Homo sapiens) (UniProt P11387); test: Inhibition of human topoisomerase 1 mediated relaxation of super coiled pBR322 plasmid DNA at 30 uM after 30 mins by agarose gel electrophoresis
T1 sequence (whole entry): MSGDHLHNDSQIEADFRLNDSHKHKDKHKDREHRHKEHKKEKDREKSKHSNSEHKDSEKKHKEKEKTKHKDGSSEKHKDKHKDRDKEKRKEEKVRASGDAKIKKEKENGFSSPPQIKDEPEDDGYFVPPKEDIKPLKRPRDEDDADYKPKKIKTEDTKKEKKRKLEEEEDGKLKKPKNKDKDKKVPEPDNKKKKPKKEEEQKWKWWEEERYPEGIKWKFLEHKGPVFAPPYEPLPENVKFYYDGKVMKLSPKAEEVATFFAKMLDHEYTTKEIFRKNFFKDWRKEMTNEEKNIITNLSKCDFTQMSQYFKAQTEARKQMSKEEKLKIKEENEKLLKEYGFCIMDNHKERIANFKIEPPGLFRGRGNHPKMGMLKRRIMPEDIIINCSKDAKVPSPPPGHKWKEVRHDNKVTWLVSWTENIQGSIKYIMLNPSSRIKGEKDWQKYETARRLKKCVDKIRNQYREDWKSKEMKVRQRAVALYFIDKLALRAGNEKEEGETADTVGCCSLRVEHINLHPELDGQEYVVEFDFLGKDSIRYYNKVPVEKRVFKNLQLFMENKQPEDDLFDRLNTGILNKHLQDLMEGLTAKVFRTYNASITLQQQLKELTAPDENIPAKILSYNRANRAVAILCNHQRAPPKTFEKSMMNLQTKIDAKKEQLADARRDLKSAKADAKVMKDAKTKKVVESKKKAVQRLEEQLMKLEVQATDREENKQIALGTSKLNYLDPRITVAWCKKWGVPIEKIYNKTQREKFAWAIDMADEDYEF

[5] = tested on: NCI-H460; test: Antitumor activity against human NCI-H460 cells xenografted subcutaneously in BALB/c nude mouse assessed as survival rate at 60 to 120 mg/kg, po qd for 6 days relative to control; assay type: functional, organism-based; summary of the method: as §1
[6] = target: DNA topoisomerase 2-alpha (Homo sapiens) (UniProt P11388); test: Inhibition of human topoisomerase 2 mediated relaxation of super coiled pBR322 plasmid DNA at 30 uM after 30 mins by agarose gel electrophoresis
Sequence of DNA topoisomerase 2-alpha (Homo sapiens) (P11388 whole entry): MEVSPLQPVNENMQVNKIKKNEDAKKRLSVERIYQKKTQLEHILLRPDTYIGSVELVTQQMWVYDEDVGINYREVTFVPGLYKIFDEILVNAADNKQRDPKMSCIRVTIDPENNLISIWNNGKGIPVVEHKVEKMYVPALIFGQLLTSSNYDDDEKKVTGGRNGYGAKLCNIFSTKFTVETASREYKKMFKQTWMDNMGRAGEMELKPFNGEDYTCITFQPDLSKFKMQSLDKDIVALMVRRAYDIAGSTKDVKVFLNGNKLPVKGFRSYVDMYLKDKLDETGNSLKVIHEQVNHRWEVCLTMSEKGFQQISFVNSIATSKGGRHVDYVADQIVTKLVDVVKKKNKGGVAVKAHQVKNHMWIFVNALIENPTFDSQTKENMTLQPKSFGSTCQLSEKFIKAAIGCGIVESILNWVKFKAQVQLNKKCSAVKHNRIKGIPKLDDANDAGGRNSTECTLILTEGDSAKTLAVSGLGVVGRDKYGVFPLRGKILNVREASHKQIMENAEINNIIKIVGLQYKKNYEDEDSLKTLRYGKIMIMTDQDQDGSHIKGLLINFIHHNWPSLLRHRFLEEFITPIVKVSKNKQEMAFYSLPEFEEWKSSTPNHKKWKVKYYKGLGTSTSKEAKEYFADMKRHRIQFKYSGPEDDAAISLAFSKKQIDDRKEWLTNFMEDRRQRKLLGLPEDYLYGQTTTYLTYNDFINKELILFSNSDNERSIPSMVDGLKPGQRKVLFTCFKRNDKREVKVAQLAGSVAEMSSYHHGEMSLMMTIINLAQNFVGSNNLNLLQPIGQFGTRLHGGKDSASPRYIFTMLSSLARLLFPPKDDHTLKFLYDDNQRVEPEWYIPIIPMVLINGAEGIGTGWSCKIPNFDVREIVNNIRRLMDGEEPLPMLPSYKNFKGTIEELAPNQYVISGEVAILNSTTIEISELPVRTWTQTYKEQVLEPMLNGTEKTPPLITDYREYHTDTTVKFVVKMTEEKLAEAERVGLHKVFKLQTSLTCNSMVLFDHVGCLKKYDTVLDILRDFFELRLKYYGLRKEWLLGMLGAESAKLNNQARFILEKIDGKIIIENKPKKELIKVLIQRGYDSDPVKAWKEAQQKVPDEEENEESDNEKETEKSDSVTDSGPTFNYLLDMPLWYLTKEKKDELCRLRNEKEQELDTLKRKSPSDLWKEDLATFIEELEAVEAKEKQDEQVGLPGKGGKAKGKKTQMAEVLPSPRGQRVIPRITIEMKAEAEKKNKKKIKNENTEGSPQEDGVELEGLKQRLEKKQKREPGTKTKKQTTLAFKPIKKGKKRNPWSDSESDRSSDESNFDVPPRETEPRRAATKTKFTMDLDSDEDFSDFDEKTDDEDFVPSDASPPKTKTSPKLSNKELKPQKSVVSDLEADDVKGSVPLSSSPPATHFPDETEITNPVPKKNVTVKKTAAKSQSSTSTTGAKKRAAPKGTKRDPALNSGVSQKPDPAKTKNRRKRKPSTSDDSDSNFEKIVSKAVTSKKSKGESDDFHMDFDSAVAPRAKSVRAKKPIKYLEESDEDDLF

[7] = tested on: NCI-H460; test: Effect on cell cycle in human NCI-H460 cells assessed as rounded-up phenotype at 1 uM after 24 hrs; assay type: functional, cell-based
Summary of the method: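 Morphology of H460 cells was inspected for rounding after 1 μM treatment for 24 h.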

[8] = tested on: NCI-H460; test: Cell cycle arrest in human NCI-H460 cells assessed as cell accumulation in 4N ploidy after 24 hrs using propidium iodide staining based flow cytometric analysis; assay type: functional
[9] = tested on: NCI-H460; test: Antitumor activity against human NCI-H460 cells xenografted subcutaneously in BALB/c nude mouse assessed as increased tumor regression at 10 to 20 mg/kg, ip for 6 days relative to control; assay type: functional, organism-based; summary of the method: as §1
[10] = tested on: NCI-H460; test: Induction of apoptosis human NCI-H460 cells assessed as caspase 3 cleavage; assay type: functional, cell-based
[11] = tested on: NCI-H460; test: Antimitotic activity in human NCI-H460 cells assessed as mitotic catastrophe at 3 uM after 12 hrs using DAPI staining based immunofluorescence analysis; assay type: functional, cell-based
Summary of the method: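 H460 cells were treated at 3 μM for 12 h and co-stained for α-tubulin (immunofluorescence) and DAPI. Images were taken at 1000×, and centrosome number was counted in 50 cells.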

[12] = tested on: NCI-H460; test: Antitumor activity against human NCI-H460 cells xenografted subcutaneously in BALB/c nude mouse assessed as increased tumor regression at 60 to 120 mg/kg, po for 6 days relative to control; assay type: functional, organism-based; summary of the method: as §1
[13] = species on record: Bos taurus; test: Inhibition of bovine tubulin assessed as inhibition of microtubule formation preincubated at 3 uM by light-scattering assay
Summary of the method: (§3)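 Light-scattering assay with 5 μg bovine tubulin preincubated with compound. Spontaneous microtubule formation was followed as turbidity increase at OD 340 nm and compared with the untreated control.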

[14] = tested on: NCI-H460; test: Antitumor activity against human NCI-H460 cells xenografted subcutaneously in BALB/c nude mouse assessed as survival rate at 10 to 20 mg/kg, ip for 6 days relative to control; assay type: functional, organism-based; summary of the method: as §1
[15] = tested on: NCI-H460; test: Antitumor activity against human NCI-H460 cells xenografted subcutaneously in BALB/c nude mouse assessed as decreased tumor size at 60 to 120 mg/kg, po qd for 6 days relative to control; assay type: functional, organism-based; summary of the method: as §1
[16] = tested on: NCI-H460; test: Induction of apoptosis human NCI-H460 cells assessed as PARP cleavage; assay type: functional, cell-based
[17] = species on record: Bos taurus; test: Inhibition of bovine tubulin assessed as inhibition of microtubule formation preincubated at 1 uM by light-scattering assay relative to control; summary of the method: as §3
[18] = tested on: NCI-H460; test: Increase in MPM2 phosphoprotein level in human NCI-H460 cells after 16 hrs by immunoblotting analysis; assay type: functional, cell-based; summary of the method: as §2

Q: Which results are given for `C/C(=N\OCCN)c1ccc(Nc2c3ccccc3nc3occc23)cc1`?
A: Activity [1]: Active; Activity [2]: Active; Activity [3]: Dose-dependent effect; inhibition [4]: inactive; Activity [5]: Active; inhibition [6]: inactive; Activity [7]: Active; Activity [8]: Dose-dependent effect; Activity [9]: Active; Activity [10]: Dose-dependent effect; Activity [11]: Active; Activity [12]: Active; inhibition [13]: Active; Activity [14]: Active; Activity [15]: Active; Activity [16]: Dose-dependent effect; inhibition [17]: 50%; Activity [18]: Dose-dependent effect
